# Source: PubChem BioAssay
# Sampled rows, rich in hits. Any-hit rate of the full collection: about 3.5%.
# MrgX1 antag: antagonists of human MrgX1 receptor, primary screen, HEK293 cells, Fluo-4 calcium flux; BAM8-22 antagonism; active compounds read low; B-score at 10 µM; AID 588676, 2011; 310,000 compounds, 1.3% hits;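 active means calcium-response B-score plate-corrected more than 3 library SD below zero, starting fluorescence within 5 deviations, no agonist response on first addition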;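 further: peak minus trough fluorescence over baseline after final BAM8-22 challenge near maximal dose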
# Target sequence (Q96LB2 whole entry, looked up): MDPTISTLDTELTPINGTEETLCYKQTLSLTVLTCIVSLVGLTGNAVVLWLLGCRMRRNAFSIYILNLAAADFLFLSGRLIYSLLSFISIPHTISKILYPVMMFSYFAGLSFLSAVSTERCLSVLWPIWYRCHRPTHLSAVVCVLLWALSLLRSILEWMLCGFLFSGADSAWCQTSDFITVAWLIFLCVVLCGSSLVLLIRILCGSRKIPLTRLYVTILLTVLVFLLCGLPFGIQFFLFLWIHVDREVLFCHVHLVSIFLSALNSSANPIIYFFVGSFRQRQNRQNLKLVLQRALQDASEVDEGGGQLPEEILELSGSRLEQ
# MrgX1 allo act: positive allosteric modulators of MrgX1, primary screen, HEK293 cells, Fluo-4 calcium flux. 310,000 compounds, 0.63% hits. Mas-related G-protein coupled receptor member X1 (Homo sapiens), Q96LB2. B-score at 10 µM. FDSS; active compounds read high;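 active means plate-corrected calcium response at least 3 library SD above typical, normal starting fluorescence, not activating the receptor alone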;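 further: compound read alongside a low EC10 to EC30 dose of BAM8-22 agonist; peak minus trough fluorescence over baseline measured at the second addition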
# RGS4 block: RGS4 inhibitors, primary screen, cell-based, HEK293 M3R inducible RGS4, calcium flux | Fluo-4 calcium flux; active compounds read high; triggered by carbachol at its EC20 | AID 463165, 2010 | 310,000 compounds, 0.45% hits | Regulator of G-protein signaling 4 (Homo sapiens), P49798 | B-score at 10 µM;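 active means B-score, a plate-corrected calcium signal, over three deviations above library mean, with baseline fluorescence within five deviations of library mean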;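 further: RGS4 expression induced by doxycycline in cells with stable M3 receptor; B-score is computed from the integrated fluorescence ratio over baseline after carbachol; higher B-score means a larger calcium signal and so more RGS4 inhibition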
# Target sequence (P49798 whole entry, looked up): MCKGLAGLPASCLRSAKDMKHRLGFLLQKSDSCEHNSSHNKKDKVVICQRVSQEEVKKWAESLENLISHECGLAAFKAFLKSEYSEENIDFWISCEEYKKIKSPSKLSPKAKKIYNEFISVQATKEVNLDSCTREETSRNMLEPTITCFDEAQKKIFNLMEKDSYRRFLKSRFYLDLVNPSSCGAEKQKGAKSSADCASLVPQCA
# RGS4 pot: RGS4 potentiators or activators, primary screen, cell-based, HEK293 M3R inducible RGS4, calcium flux; carbachol calcium flux Fluo4; active compounds read low; B-score at 10 µM; 310,000 compounds, 0.92% hits;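 active means B-score of the integrated calcium signal more than 4 SD below the library mean, with starting fluorescence not abnormally high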;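 further: negative B-score means reduced calcium response which marks RGS4 activation or potentiation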
#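 Assay system: HEK293 FlpIn-TREx cells, stable M3R, doxycycline-inducible RGS4 / Probe or stimulus: carbachol, ECmax concentration / Times: overnight RGS4 induction, 30 min dye load 37 °C, 20 min compound RT / Signal: kinetic calcium fluorescence imaging with Fluo4-AM dye, 2 µM / Measure: Agonist-evoked peak-minus-minimum fluorescence over baseline, integrated ratio, B score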
# MrgX1 ag: agonists of human MrgX1 receptor, primary screen, HEK293 cells, Fluo-4 calcium flux; Fluo-4 calcium fluorescence, agonist mode; active compounds read high; B-score at 10 µM; 310,000 compounds, 0.44% hits; AID 588627, 2011;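 active means calcium response B-score plate-corrected fluorescence ratio at least 3 library SD, with starting fluorescence B-score inside 5 SD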
#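 Test system: Stable human MrgX1 HEK293 cell line | Schedule: Overnight plating before 1 h dye loading | Read-out basis: Baseline-normalised fluorescence change ratio, B-scored | Detection: Kinetic calcium dye fluorescence, Fluo-4 NW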
# MrgX1 ant reconf: MrgX1 receptor antagonists, duplicate retest, confirmation, HEK293 cells, Fluo-4 calcium flux; shares compounds with MrgX1 antag; BAM8-22 calcium flux; active compounds read low; remaining BAM8-22 calcium response % of control (active compounds read low), % at 10 µM; 2,300 compounds, 19% hits; AID 602420, 2012;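 active means remaining agonist calcium response no higher than 100% minus 3 SD of agonist-only control wells, with starting fluorescence near control levels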;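 further: agonist BAM8-22 given at a near maximal EC90 to ECmax level; peak minus minimum fluorescence divided by baseline after agonist addition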
# HEK293 Ca flux: nonspecific calcium signal in parental HEK293, confirmation, counter-screen for MrgX1 antagonist project, parental HEK293 cells, Fluo-4 calcium flux. fluorescence ratio F(max-min)/F0 at 10 µM. shares compounds with MrgX1 antag. 4,000 compounds, 2% hits. Fluo-4 calcium fluorescence, FDSS. AID 624111, 2012;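 active means duplicate-averaged calcium fluorescence ratio at least three times the standard deviation of buffer wells, a nonspecific response in parental cells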
# HEK293 Ca counter: calcium response in parental HEK293 cells, primary screen, counter-screen for MrgX1 allosteric activator project, cell-based, Fluo-4 calcium flux, duplicate; fluorescence ratio F(max-min)/F0 at 10 µM; AID 624114, 2012; 4,000 compounds, 0.4% hits; shares compounds with MrgX1 antag; Fluo-4 fluorescence ratio; active compounds read high;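 active means calcium fluorescence ratio, averaged over duplicates, at least 3 SD of the buffer-well ratio, meaning a nonspecific response in receptor-free cells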;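 further: untransfected parental HEK293 lacking MrgX1 used as counterscreen for MrgX1 allosteric activators; fluorescence change taken during the second addition on a kinetic imager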
# HEK293 Ca cntr2: calcium response in parental HEK293 cells, primary screen, counter-screen for MrgX1 agonist project, cell-based, Fluo-4 calcium flux, duplicate, agonist mode. shares compounds with MrgX1 antag. fluorescence ratio F(max-min)/F0 at 10 µM. AID 624115, 2012. 4,000 compounds, 8.7% hits. Fluo-4 calcium fluorescence (FDSS); active compounds read high;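 active means calcium fluorescence ratio at least three times the spread of buffer wells, meaning a non-specific response in parental cells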
# Numbers stand for hits; n = inactive; x = no result given.
SMILES,MrgX1 antag,MrgX1 allo act,RGS4 block,RGS4 pot,MrgX1 ag,MrgX1 ant reconf,HEK293 Ca flux,HEK293 Ca counter,HEK293 Ca cntr2
Cc1cccc(C(=O)Nc2nnc(SCC(=O)Nc3ccc4c(c3)oc3ccccc34)s2)c1,-11,n,n,n,n,n,n,n,n
N=C1/C(=C\c2ccc(OC(=O)c3ccco3)cc2)C(=O)N=C2SC=NN12,x,x,n,n,x,x,x,x,x
CC(=O)c1sc(NC(=O)COc2ccc(Cl)cc2Cl)nc1C,-4.74,n,n,n,n,n,n,n,n
Cc1ccc(O)c(NC(=O)c2noc3c2CCc2ccccc2-3)c1,n,n,n,n,n,x,x,x,x
CCCC(C)NC(C)C(=O)NC1CCCC1 (configuration not stated),-5,n,n,n,n,n,n,n,n
CN(CCCNC(=O)c1cc2c(Cl)nc3ccccc3c2s1)Cc1ccccc1,n,n,n,n,n,x,x,x,x
Nc1nnnn1/N=C/C(Br)=C/c1ccccc1,-5.1,n,n,n,n,n,n,n,n
O=C(NCCSCc1ccco1)Nc1cc(Cl)cc(Cl)c1,-5.4,n,n,n,n,68%,n,n,n
COc1ccccc1NC(=O)c1ccc2nc(C)c(C)nc2c1,-8.1,n,n,n,n,n,n,n,n
CC1(C)Cc2c(C#N)c(N)n(-c3ccccc3)c(=O)c2CO1,-13,n,n,n,n,n,n,n,n
COc1ccc(NC(=O)CSc2ccccc2)c(OC)c1,-9.1,n,n,n,n,n,n,n,n
CC1(C(=O)NCCN2CCOCC2)C=CC2(CCCCC2)N1C(=O)c1ccccc1 (configuration not stated),-6.77,n,n,n,n,82.9%,n,n,n
CNC(=O)COC(=O)c1cc(-c2ccccc2)nn1-c1ccccc1,n,n,n,n,n,x,x,x,x
CCc1ccccc1NC(=O)CSc1nnc(-c2ccco2)n1N,-6.7,n,n,n,n,n,n,n,n
CCS(=O)(=O)N1CCN(c2ccc(S(=O)(=O)N3CCOCC3)cc2)CC1,n,n,n,n,n,x,x,x,x
CC(=O)NN1C(=O)/C(=C2/Sc3ccc(Cl)cc3N2C)SC1=S,n,n,n,n,n,x,x,x,x
CCCn1nc(C(=O)NNC(=O)Cc2ccc(S(=O)(=O)N3CCOCC3)s2)c2ccccc2c1=O,n,n,n,n,n,x,x,x,x
COc1ccccc1N1CCN(CC(O)c2ccc3cc[nH]c3c2)CC1 (configuration not stated),-9.8,n,n,n,n,n,n,n,n
CCn1c(N)c(C(=O)NCCCOC)sc1=S,n,n,n,n,n,x,x,x,x
CN1[C@@H]2CC[C@H]1CC(OC(=O)C(O)c1ccccc1)C2 (some centres not stated),n,n,x,x,n,x,x,x,x
COc1ccc(S(=O)(=O)NCC2CCCO2)cc1NC(=O)c1ccccc1F (configuration not stated),n,n,n,n,n,x,x,x,x
COc1ccc(N2C(=S)NC(C)(C)CC2(C)c2ccc(OC(C)=O)cc2OC(C)=O)cc1 (configuration not stated),-4.6,n,n,n,n,n,n,n,n
O=C(COc1ccc(CO)cc1Cl)Nc1ccc(F)cc1,-6.6,n,n,n,n,85%,n,n,n
